# According to ChEMBL document CHEMBL4145507, “Design, synthesis and biological evaluation of novel indole-benzimidazole hybrids targeting estrogen receptor alpha (ER-α)” (Eur J Med Chem, 2018):
# Calls of active or inactive are those of the source. No cut-off for these calls is given here.
# Assays:
# T47D [1] = test: Antiproliferative activity against human T47D cells after 48 hrs by MTT assay
# PBMC = test: Cytotoxicity against human PBMC at 100 uM after 48 hrs by MTT assay; format: cell-based
# Outline: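 PBMCs isolated from fresh blood of a healthy donor, held in RPMI-1640 with 10% FBS and antibiotic at 37 °C, 5% CO2. About 10^4 cells seeded per well, then MTT read-out as for the T47D assay (0.5 mg/ml MTT, 4 h, acidified DMSO, 570/620 nm).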
# Estrogen receptor = target: T1, Estrogen receptor (Homo sapiens, UniProt P03372); test: Displacement of fluoromone TM from recombinant human ERalpha after 2 hrs by fluorescence polarization analysis
# T1 sequence (P03372 whole entry): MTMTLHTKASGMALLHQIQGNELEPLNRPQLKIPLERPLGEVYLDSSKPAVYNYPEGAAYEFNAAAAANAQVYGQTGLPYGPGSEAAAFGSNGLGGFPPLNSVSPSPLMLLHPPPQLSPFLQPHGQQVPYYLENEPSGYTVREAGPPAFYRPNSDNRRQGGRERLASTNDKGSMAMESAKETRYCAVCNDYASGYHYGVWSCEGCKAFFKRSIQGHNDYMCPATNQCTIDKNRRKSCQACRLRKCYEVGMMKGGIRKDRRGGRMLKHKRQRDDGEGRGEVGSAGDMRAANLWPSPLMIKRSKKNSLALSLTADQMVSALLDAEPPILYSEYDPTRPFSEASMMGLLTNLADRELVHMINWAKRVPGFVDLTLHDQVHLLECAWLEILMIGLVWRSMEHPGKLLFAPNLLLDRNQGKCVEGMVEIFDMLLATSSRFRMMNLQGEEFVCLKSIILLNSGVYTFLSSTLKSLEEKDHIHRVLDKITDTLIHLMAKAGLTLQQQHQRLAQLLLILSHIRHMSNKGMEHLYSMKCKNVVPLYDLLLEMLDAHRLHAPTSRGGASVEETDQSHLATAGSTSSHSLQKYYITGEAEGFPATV
# Outline: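 Fluorescence polarization kit: serially DMSO-diluted compound mixed with recombinant human ERα/Fluormone ES2 complex, at least 2 h at room temperature in the dark. Controls were oestradiol for minimum polarization and free tracer. Percent inhibition normalized; IC50 from non-linear regression as the concentration displacing half of the bound ligand.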
# [2] = Drug uptake in human T47D cell cytosol at 5 uM after 24 hrs by confocal laser scanning microscopic method; format: ADME, subcellular
# [3] = Drug uptake in human T47D cell nucleus at 5 uM after 24 hrs by confocal laser scanning microscopic method; format: ADME, subcellular
# [4] = Drug uptake in human T47D cell plasma membrane at 5 uM after 24 hrs by confocal laser scanning microscopic method; format: ADME, cell membranes
# T47D [5] = test: Downregulation of ERalpha mRNA levels in human T47D cells at 5 uM after 48 hrs by semi-quantitative RT-PCR analysis; format: functional, cell-based
# Outline: (§1)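 T47D cells exposed 48 h; total RNA extracted with TRIzol, checked by NanoDrop and denaturing agarose gel, then reverse transcribed. ERα transcript amplified, run on agarose gel and quantified by densitometry, normalized to GAPDH; representative of three experiments.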
# T47D [6] = test: Downregulation of ERalpha protein levels in human T47D cells at 5 uM after 48 hrs by Western blot analysis; format: functional
# Outline: (§2)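 T47D cells exposed 48 h, lysed in modified RIPA (50 mM Tris-HCl pH 7.4, 150 mM NaCl, 1 mM EDTA, 1% NP-40, protease inhibitors), protein by Bradford. 50 µg protein run on 10% SDS-PAGE, transferred to nitrocellulose, blocked with 5% milk, probed overnight at 4 °C with rabbit anti-ERα (HC-20), HRP secondary, ECL detection. Normalized to β-actin; three experiments.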
# T47D [7] = test: Downregulation of ERalpha mRNA levels in human T47D cells at 15 uM after 48 hrs by semi-quantitative RT-PCR analysis; format: functional, cell-based; outline: as §1
# T47D [8] = test: Downregulation of ERalpha protein levels in human T47D cells at 15 uM after 48 hrs by Western blot analysis; format: functional; outline: as §2
# [9] = Drug uptake in human T47D cell nucleus at 15 uM after 24 hrs by confocal laser scanning microscopic method; format: ADME, subcellular
# [10] = Drug uptake in human T47D cell plasma membrane at 15 uM after 24 hrs by confocal laser scanning microscopic method; format: ADME, cell membranes
# [11] = Drug uptake in human T47D cell cytosol at 15 uM after 24 hrs by confocal laser scanning microscopic method; format: ADME, subcellular
SMILES,IC50 (T47D [1]) [µM],IC50 (Estrogen receptor) [µM],Activity (PBMC),also measured
Cc1cc(C)c2nc(-c3cc4ccccc4[nH]3)[nH]c2c1,24.8,,Non-Toxic,
c1ccc2cc3[nH]c(-c4cc5ccccc5[nH]4)nc3cc2c1,23.4,,Non-Toxic,
Brc1cnc2[nH]c(-c3cc4ccccc4[nH]3)nc2c1,21,,Non-Toxic,
BrC1=CN2NC(c3cc4ccccc4[nH]3)=NC2N=C1 (configuration not stated),24.4,,Non-Toxic,
Clc1cc2nc(-c3cc4ccccc4[nH]3)[nH]c2cc1Cl,21.2,,Non-Toxic,
c1ccc2[nH]c(-c3nc4ccccc4[nH]3)cc2c1,6.2,,Non-Toxic,
Cc1c(-c2ccc(O)cc2)n(Cc2ccc(OCCN3CCCCCC3)cc2)c2ccc(O)cc12,,,,Activity (T47D [7]): Active
c1ccc(Cn2c(-c3nc4cccnc4[nH]3)cc3ccccc32)cc1,,,Non-Toxic,
Cc1cccc2[nH]c(-c3cc4ccccc4[nH]3)nc12,8.9,0.192,Non-Toxic,
O=C(c1ccccc1)c1ccc2[nH]c(-c3cc4ccccc4n3Cc3ccccc3)nc2c1,,,Non-Toxic,
c1ccc2[nH]c(-c3nc4cccnc4[nH]3)cc2c1,,,Non-Toxic,
c1ccc2[nH]c(C3=Nc4cccc5cccc(c45)N3)cc2c1,20.5,0.202,Non-Toxic,

# More lines, main results first:
IC50 (T47D [1]) [µM],IC50 (Estrogen receptor) [µM],SMILES,Activity (PBMC),also measured
22.5,0.0767,Clc1cc2nc(-c3cc4ccccc4n3Cc3ccccc3)[nH]c2cc1Cl,Non-Toxic,
,0.3,Brc1cnc2[nH]c(-c3cc4ccccc4n3Cc3ccccc3)nc2c1,Non-Toxic,
4.99,0.0804,Brc1ccc2[nH]c(-c3cc4ccccc4[nH]3)nc2c1,Non-Toxic,Drug uptake [2]: Active; Drug uptake [3]: Not Active; Drug uptake [4]: Active; Activity (T47D [5]): Active; Activity (T47D [6]): 27.5%
13.4,,c1ccc(Cn2c(-c3nc4cc5ccccc5cc4[nH]3)cc3ccccc32)cc1,Non-Toxic,
,0.0469,O=C(c1ccccc1)c1ccc2[nH]c(-c3cc4ccccc4[nH]3)nc2c1,Non-Toxic,
,0.387,Cc1cccc2[nH]c(-c3cc4ccccc4n3Cc3ccccc3)nc12,Non-Toxic,
,0.539,BrC1=CN2NC(c3cc4ccccc4n3Cc3ccccc3)=NC2N=C1 (configuration not stated),Non-Toxic,
15.5,0.0736,Brc1ccc2[nH]c(-c3cc4ccccc4n3Cc3ccccc3)nc2c1,Non-Toxic,Activity (T47D [7]): Active; Activity (T47D [8]): 57.42%; Drug uptake [9]: Not Active; Drug uptake [10]: Active; Drug uptake [11]: Active
21.8,0.0331,Cc1cc(C)c2nc(-c3cc4ccccc4n3Cc3ccccc3)[nH]c2c1,Non-Toxic,
21.4,0.259,c1ccc(Cn2c(-c3nc4ccccc4[nH]3)cc3ccccc32)cc1,Non-Toxic,
